How the values were obtained:
[1] = tested on: Hepatitis C virus; assay: Antiviral activity against HCV Con1 in eplicon cells after 3 days by RT-PCR analysis; format: functional, organism-based, Hepacivirus hominis; conditions: isolate Con1, 72 h
Method in brief: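 HCV 1b-Con1 replicon cells seeded at 5000 cells/well one day before treatment; inhibitor in DMSO added as 10 serial twofold dilutions in duplicate (final 0.5% DMSO, 5% FBS). Harvested 3 days post dosing; replicon RNA quantified by real-time RT-PCR (Taqman), GAPDH RNA as endogenous control; EC50 calculated.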

[2] = Irreversible inhibition of HCV1b NS5B delta21 polymerase by radiolabeled nucleotide incorporation assay; parameters: species or system Hepatitis C virus subtype 1b

Row | EC50 [1] [nM] | IC50 [2] [nM] | SMILES
1 | 20 | 6 | Cc1cc2c(-c3ccc[nH]c3=O)c(C(=O)O)n(Cc3cnc4ccccc4c3Cl)c2cc1F
2 | 20 | 20 | Cc1cc2c(-c3ccc[nH]c3=O)c(C(=O)O)n(Cc3cc4ccc(F)cc4nc3Cl)c2cc1F
3 | > 1000 | 9 | Cc1cc2c(-c3ccc[nH]c3=O)c(C(=O)O)n(Cc3ccc(Cl)nc3)c2cc1F

— ChEMBL document CHEMBL3091412, “Discovery of an irreversible HCV NS5B polymerase inhibitor” (Bioorg Med Chem Lett, 2013)
